According to ChEMBL document CHEMBL1142767, “2-(2-Furanyl)-7-phenyl[1,2,4]triazolo[1,5-c]pyrimidin-5-amine analogs: highly potent, orally active, adenosine A2A antagonists. Part 1” (Bioorg Med Chem Lett, 2005):
Active and inactive are the calls of the source.

Experiments:
Adenosine receptor A2a = Adenosine receptor A2a (Rattus norvegicus, UniProt P30543); experiment: In vitro ability to displace [3H]SCH-58261 from A2A adenosine receptor in Rat
[1] = molecular target: Adenosine receptors; A1 & A2a (Rattus norvegicus) (UniProt P25099+P30543)
Rattus norvegicus [2] = experiment: Anti-cataleptic activity in Rat at oral dose of 3 mg/kg retested at 1 hr after administration; type: functional
How it was run: (§1)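 Male CD rats, 200-240 g, housed 4 per cage on a 12-h light/dark cycle. Catalepsy was induced with haloperidol 1 mg/kg s.c. After 30 min, each rat was placed facing upward on a wire screen inclined at 60°, and time to move one limb was recorded (cut-off 120 s). Rats immobile >75 s received test compound orally and were retested at 1 and 4 h.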

Rattus norvegicus [3] = experiment: Anti-cataleptic activity in Rat at oral dose of 3 mg/kg retested at 4 hr after administration; type: functional; how it was run: as §1
Rattus norvegicus [4] = experiment: Anti-cataleptic activity in Rat at oral dose of 3 mg/kg retested at 1 and 4 hr after administration; Activity Not Traced; type: functional, organism-based; parameters: dose 3 mg/kg; how it was run: as §1

Adenosine receptor A2a, sequence (P30543 whole entry): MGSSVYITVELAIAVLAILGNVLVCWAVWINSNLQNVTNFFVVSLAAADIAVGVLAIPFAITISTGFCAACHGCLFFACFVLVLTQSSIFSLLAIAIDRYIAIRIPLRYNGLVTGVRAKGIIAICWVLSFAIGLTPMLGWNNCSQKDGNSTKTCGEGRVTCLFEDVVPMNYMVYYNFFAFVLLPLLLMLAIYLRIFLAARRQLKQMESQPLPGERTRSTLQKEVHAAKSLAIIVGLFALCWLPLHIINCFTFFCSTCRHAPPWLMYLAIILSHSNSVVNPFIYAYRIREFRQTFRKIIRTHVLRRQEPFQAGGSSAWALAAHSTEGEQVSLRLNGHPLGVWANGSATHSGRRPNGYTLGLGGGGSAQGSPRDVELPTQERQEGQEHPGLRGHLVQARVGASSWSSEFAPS
Adenosine receptors; A1 & A2a (Rattus norvegicus), sequence (P25099 whole entry, looked up): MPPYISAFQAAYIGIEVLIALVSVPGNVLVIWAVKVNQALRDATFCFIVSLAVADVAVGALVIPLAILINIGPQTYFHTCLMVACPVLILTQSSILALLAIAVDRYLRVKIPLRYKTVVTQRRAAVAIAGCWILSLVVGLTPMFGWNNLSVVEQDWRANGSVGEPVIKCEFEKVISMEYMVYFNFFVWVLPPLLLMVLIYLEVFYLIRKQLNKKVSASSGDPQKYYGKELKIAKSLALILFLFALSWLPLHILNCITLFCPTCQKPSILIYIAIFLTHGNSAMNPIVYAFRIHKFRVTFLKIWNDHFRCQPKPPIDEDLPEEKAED
Adenosine receptors; A1 & A2a (Rattus norvegicus), sequence (P30543 whole entry, looked up): as the sequence (P30543 whole entry) above

Work on `COc1cccc(-c2cc3nc(-c4ccco4)nn3c(N)n2)c1` yielded a Ki (Adenosine receptor A2a) of 5 nM and an Index [1] of 20.
In the case of `COCCOc1ccc(N2CCN(Cc3cccc(-c4cc5nc(-c6ccco6)nn5c(N)n4)c3)CC2)c(F)c1`, the Activity (Rattus norvegicus [2]) is reported as 20, the Activity (Rattus norvegicus [3]) is reported as 0 and the Ki (Adenosine receptor A2a) is reported as 2.7 nM. It also gave an Index [1] of 642.
In the case of `Nc1nc(-c2ccccc2)cc2nc(-c3ccco3)nn12`, the Ki (Adenosine receptor A2a) is reported as 7 nM and the Index [1] is reported as 3.
In the case of `COCCOc1ccc(N2CCN(Cc3cccc(-c4cc5nc(-c6ccco6)nn5c(N)n4)c3)CC2)c(C#N)c1`, the Activity (Rattus norvegicus [4]) is reported as “inactive”, the Ki (Adenosine receptor A2a) is reported as 3.6 nM and the Index [1] is reported as 85.
Compound `Nc1nc(-c2ccncc2)cc2nc(-c3ccco3)nn12` has a Ki (Adenosine receptor A2a) of 1.9 nM and an Index [1] of 66.
With `Cc1ccccc1-c1cc2nc(-c3ccco3)nn2c(N)n1` the Ki (Adenosine receptor A2a) was 22 nM and the Index [1] was 12.
`COc1cccc(OC)c1-c1cc2nc(-c3ccco3)nn2c(N)n1` was tested, and the Ki (Adenosine receptor A2a) was 1700 nM and the Index [1] was 1.
Compound `COCCOc1ccc(N2CCN(Cc3cccc(-c4cc5nc(-c6ccco6)nn5c(N)n4)c3)CC2)cc1` has an Activity (Rattus norvegicus [2]) of 40, an Activity (Rattus norvegicus [3]) of 65 and a Ki (Adenosine receptor A2a) of 2.8 nM. The Index [1] was 601.
`Nc1nc(-c2cccc(CN3CCN(c4ccc(Cl)c(Cl)c4)CC3)c2)cc2nc(-c3ccco3)nn12` was tested, and the Activity (Rattus norvegicus [4]) was “inactive”, the Ki (Adenosine receptor A2a) was 10.5 nM and the Index [1] was 3.
`Nc1nc(-c2ccccn2)cc2nc(-c3ccco3)nn12` showed a Ki (Adenosine receptor A2a) of 1.4 nM and an Index [1] of 34.
`COCCOc1ccc(N2CCN(Cc3cccc(-c4cc5nc(-c6ccco6)nn5c(N)n4)c3)CC2)cc1OC` gave an Activity (Rattus norvegicus [2]) of 33, an Activity (Rattus norvegicus [3]) of 39 and a Ki (Adenosine receptor A2a) of 3.3 nM. It also gave an Index [1] of 134.
`CC(C)c1ccc(-c2cc3nc(-c4ccco4)nn3c(N)n2)cc1` gave a Ki (Adenosine receptor A2a) of 4.7 nM and an Index [1] of 31.
`N#Cc1cccc(-c2cc3nc(-c4ccco4)nn3c(N)n2)c1` showed a Ki (Adenosine receptor A2a) of 5.4 nM and an Index [1] of 14.
With `COc1ccc(-c2cc3nc(-c4ccco4)nn3c(N)n2)c(OC)c1` the Ki (Adenosine receptor A2a) was 2.9 nM and the Index [1] was 98.
In the case of `Nc1cccc(-c2cc3nc(-c4ccco4)nn3c(N)n2)c1`, the Ki (Adenosine receptor A2a) is reported as 5 nM and the Index [1] is reported as 11.
Work on `COc1cccc(-c2cc3nc(-c4ccco4)nn3c(N)n2)c1OC` yielded a Ki (Adenosine receptor A2a) of 21.7 nM and an Index [1] of 27.
Work on `COc1ccc(-c2cc3nc(-c4ccco4)nn3c(N)n2)c(OC)c1OC` yielded a Ki (Adenosine receptor A2a) of 4.5 nM and an Index [1] of 17.
In the case of `Nc1nc(-c2cccs2)cc2nc(-c3ccco3)nn12`, the Ki (Adenosine receptor A2a) is reported as 4.4 nM and the Index [1] is reported as 15.
Compound `Nc1nc(-c2cccc(CN3CCC(c4ccc(F)cc4)CC3)c2)cc2nc(-c3ccco3)nn12` has an Activity (Rattus norvegicus [2]) of 20, an Activity (Rattus norvegicus [3]) of 20 and a Ki (Adenosine receptor A2a) of 7.4 nM. It also gave an Index [1] of 115.
In the case of `Nc1nc(-c2cccc(-c3ccccc3)c2)cc2nc(-c3ccco3)nn12`, the Ki (Adenosine receptor A2a) is reported as 5.5 nM and the Index [1] is reported as 82.
`COc1ccc(-c2cc3nc(-c4ccco4)nn3c(N)n2)cc1OC` showed a Ki (Adenosine receptor A2a) of 7.3 nM and an Index [1] of 64.
Work on `Nc1nc(-c2cccnc2)cc2nc(-c3ccco3)nn12` yielded a Ki (Adenosine receptor A2a) of 6.6 nM and an Index [1] of 65.
`COCCOc1ccc(N2CCN(Cc3cccc(-c4cc5nc(-c6ccco6)nn5c(N)n4)c3)CC2)cc1C#N` was tested, and the Activity (Rattus norvegicus [2]) was 14, the Activity (Rattus norvegicus [3]) was 9 and the Ki (Adenosine receptor A2a) was 1.1 nM. It also gave an Index [1] of 314.
Compound `COc1ccc(OC)c(-c2cc3nc(-c4ccco4)nn3c(N)n2)c1` has a Ki (Adenosine receptor A2a) of 4.5 nM and an Index [1] of 65.
Work on `COc1ccc(-c2cc3nc(-c4ccco4)nn3c(N)n2)cc1` yielded a Ki (Adenosine receptor A2a) of 7.3 nM and an Index [1] of 103.
`COCCOc1ccc(C2CCN(Cc3cccc(-c4cc5nc(-c6ccco6)nn5c(N)n4)c3)CC2)cc1` gave an Activity (Rattus norvegicus [2]) of 0, an Activity (Rattus norvegicus [3]) of 0 and a Ki (Adenosine receptor A2a) of 8.9 nM. The Index [1] was 202.
In the case of `Cc1ccc(-c2cc3nc(-c4ccco4)nn3c(N)n2)cc1`, the Ki (Adenosine receptor A2a) is reported as 8.4 nM and the Index [1] is reported as 19.
For `Nc1nc(-c2cccc(CN3CCN(c4ccccc4)CC3)c2)cc2nc(-c3ccco3)nn12`, the Activity (Rattus norvegicus [4]) was “inactive”, the Ki (Adenosine receptor A2a) was 4.6 nM and the Index [1] was 69.
With `COCCOc1cc(F)c(N2CCN(Cc3cccc(-c4cc5nc(-c6ccco6)nn5c(N)n4)c3)CC2)c(F)c1` the Activity (Rattus norvegicus [4]) was “inactive”, the Ki (Adenosine receptor A2a) was 6.4 nM and the Index [1] was 71.
For `COc1ccccc1-c1cc2nc(-c3ccco3)nn2c(N)n1`, the Ki (Adenosine receptor A2a) was 4.3 nM and the Index [1] was 27.
`COCCOc1ccc(N2CCN(Cc3cccc(-c4cc5nc(-c6ccco6)nn5c(N)n4)c3)CC2)c(C)c1` was tested, and the Activity (Rattus norvegicus [4]) was “inactive”, the Ki (Adenosine receptor A2a) was 2.7 nM and the Index [1] was 72.
For `Cc1cccc(-c2cc3nc(-c4ccco4)nn3c(N)n2)c1`, the Ki (Adenosine receptor A2a) was 3.7 nM and the Index [1] was 13.
For `COCCOc1c(F)cc(N2CCN(Cc3cccc(-c4cc5nc(-c6ccco6)nn5c(N)n4)c3)CC2)cc1F`, the Activity (Rattus norvegicus [2]) was 28, the Activity (Rattus norvegicus [3]) was 47 and the Ki (Adenosine receptor A2a) was 2.2 nM. The Index [1] was 338.
Work on `COc1cc(-c2cc3nc(-c4ccco4)nn3c(N)n2)cc(OC)c1OC` yielded a Ki (Adenosine receptor A2a) of 4.5 nM and an Index [1] of 69.
`COCCOc1ccc(N2CCN(Cc3cccc(-c4cc5nc(-c6ccco6)nn5c(N)n4)c3)CC2)c(Cl)c1` was tested, and the Activity (Rattus norvegicus [2]) was 12, the Activity (Rattus norvegicus [3]) was 15 and the Ki (Adenosine receptor A2a) was 2.9 nM. The Index [1] was 204.
`Nc1nc(-c2cccc(CO)c2)cc2nc(-c3ccco3)nn12` showed a Ki (Adenosine receptor A2a) of 2.8 nM and an Index [1] of 135.
For `CN(CCc1ccccc1)Cc1cccc(-c2cc3nc(-c4ccco4)nn3c(N)n2)c1`, the Activity (Rattus norvegicus [4]) was “inactive”, the Ki (Adenosine receptor A2a) was 3.6 nM and the Index [1] was 135.
With `Nc1nc(-c2cccc(CN3CCN(c4nccs4)CC3)c2)cc2nc(-c3ccco3)nn12` the Activity (Rattus norvegicus [2]) was 20, the Activity (Rattus norvegicus [3]) was 10 and the Ki (Adenosine receptor A2a) was 2.4 nM. It also gave an Index [1] of 192.
Work on `COCCOc1cccc(N2CCN(Cc3cccc(-c4cc5nc(-c6ccco6)nn5c(N)n4)c3)CC2)c1` yielded an Activity (Rattus norvegicus [2]) of 29, an Activity (Rattus norvegicus [3]) of 53 and a Ki (Adenosine receptor A2a) of 4 nM. For the same compound, the Index [1] was 115.
`Nc1nc(-c2cccc(CN3CCC(c4ccccc4)CC3)c2)cc2nc(-c3ccco3)nn12` was tested, and the Activity (Rattus norvegicus [4]) was “inactive”, the Ki (Adenosine receptor A2a) was 4.6 nM and the Index [1] was 69.
